Measurements pooled from the literature.
Target: Serine/threonine-protein kinase 33 (STK33, Homo sapiens, UniProt Q9BYT3)

| SMILES | read-out | mode | technique | tested at | quantity | result |
| --- | --- | --- | --- | --- | --- | --- |
| CN1CC(Oc2cnc(C#N)cc2-c2ccn3nc(NC(=O)C4CC4)cc3c2)C1 | enzyme activity | inhibitor |  | 1 µM | inhibition | -3% |
| COc1cc(Nc2cnc(C#N)c(O[C@H](C)CN(C)C)n2)ncc1-c1cnn(C)c1 | enzyme activity | inhibitor | radiometric | 1 µM | remaining activity | 59% |
| COc1cc(-c2cn(C3CCc4ccccc4N(CC(F)(F)F)C3=O)nn2)ccc1-n1ccc(C)n1 (stereo not shown) | cell-free assay |  | competition with immobilised ligand | 1 µM | remaining binding | 100% |
| COc1cc(Cl)c(C(=O)N[C@@H](CN[C@H]2CC[C@@H](N)CC2)Cc2ccc(C#N)cc2)cc1-c1ccc(CN[C@H](C)c2ccc(C)cc2)o1 | enzyme activity | inhibitor |  | 1 µM | remaining activity | 99% |
| Cc1cc(NC(=O)c2cccc(S(F)(F)(F)(F)F)c2)cc(-n2ccn3nc(-c4cccnc4)cc23)c1 | cell-free assay |  | competition with immobilised ligand | 1 µM | remaining binding | 87.8% |
| COc1cc(/C=C/C(=O)CC(=O)/C=C/c2ccc(O)c(OC)c2)ccc1O | enzyme activity | inhibitor |  | 1 µM | activity vs control | 25% |
| Cn1cnc(Br)c1C1=CN(c2ncnc3[nH]cnc23)CCS1 | enzyme activity | inhibitor | radiometric | 50 nM | inhibition | 35.8% |
| Cc1sc(C(=O)NC2COC2)cc1-n1cc(NC(=O)Nc2c(F)cccc2Cl)cn1 | enzyme activity | inhibitor |  | 10 µM | remaining activity | 87.6% |
| Cc1cnc(NC2CCOCC2)nc1-n1cnc(C(=O)NC(CN)c2cc(F)cc(Cl)c2)c1 (stereo not shown) | enzyme activity | inhibitor | radiometric | 1 µM | remaining activity | 71% |
| Cn1nc(C(F)(F)F)cc1-c1cnc(N2CCc3cc(S(=O)(=O)Nc4c(F)cc(Cl)cc4F)cc(N4CCCC4=O)c32)nc1 | cell-free assay |  | competition with immobilised ligand | 1 µM | remaining binding | 100% |
| Cc1ccc(Nc2nccc(N(C)c3ccc4c(C)n(C)nc4c3)n2)cc1S(N)(=O)=O | enzyme activity | inhibitor |  | 0.3 µM | inhibition | -2% |
| CC(C)c1ccc(NC(=O)c2cccs2)c(-c2nc3ccccc3[nH]c2=O)c1 | enzyme activity | inhibitor |  | 1 µM | activity vs control | 39% |
| CCCCN(CCCC)C(=O)CN1C[C@H](c2cc(OC)c3c(c2)OCO3)[C@@H](C(=O)O)[C@@H]1CC(C)(C)CCC | cell-free assay |  | competition with immobilised ligand | 1 µM | remaining binding | 100% |
| Cc1cc(NC(=O)c2cccc3cc(-c4cccc5[nH]nc(N)c45)ccc23)ccc1F | enzyme activity | inhibitor |  | 0.1 µM | activity vs control | 126% |
| FC(F)(F)Oc1cccc(-c2cnc3ccc(-c4ccncc4)nn23)c1 | enzyme activity | inhibitor | radiometric | 5 µM | activity vs control | 100% |
| CN(C)c1ncnc(-c2ccc3nc(Nc4cc(CN5CCN(C(=O)CC(F)(F)F)CC5)ccn4)[nH]c3c2)c1Cl | cell-free assay |  | competition with immobilised ligand | 1 µM | remaining binding | 100% |
| CCN(CC)c1ccc(C2=NNC(=O)CC2C)cc1[N+](=O)[O-] (stereo not shown) | enzyme activity | inhibitor |  | 10 µM | remaining activity | 102% |
| Cn1cncc1C1=CN(c2ncnc3[nH]cnc23)CCS1 | enzyme activity | inhibitor | radiometric | 50 nM | inhibition | 23.6% |
| Cc1nccc(COC(=O)N2C[C@@H]3[C@@H](CNC(=O)c4ccc5[nH]nnc5c4)[C@@H]3C2)n1 | cell-free assay |  | competition with immobilised ligand | 1 µM | remaining binding | 93% |
